According to ChEMBL document CHEMBL6134787, “Fexinidazole optimization: enhancing anti-leishmanial profile, metabolic stability and hERG safety” (RSC Med Chem, 2024):
pIC50: −log10 of the molar value.

Legend:
[1] = tested on: Leishmania amazonensis; experiment: Antileishmanial activity against wild type Leishmania amazonensis LV78 promastigotes […] assessed as inhibition of parasite growth incubated for 72 hrs by automatic microtiter plate reader analysis; type: functional, organism-based
Method in brief: (§1)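 Promastigotes were grown in Schneider's medium (4 mM glutamine, gentamicin, 10% heat-inactivated FBS, pH 6.9, 27 °C). Cells were seeded at 1.5 × 10^5/well and exposed to a concentration series for 72 h at 27 °C.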

[2] = tested on: Leishmania braziliensis; experiment: Antileishmanial activity against wild type Leishmania braziliensis UA847 promastigotes […] assessed as inhibition of parasite growth incubated for 72 hrs by automatic microtiter plate reader analysis; type: functional, organism-based; method in brief: as §1
[3] = tested on: Leishmania major; experiment: Antileishmanial activity against wild type Leishmania major FV1 promastigotes […] assessed as inhibition of parasite growth incubated for 72 hrs by automatic microtiter plate reader analysis; type: functional, organism-based; method in brief: as §1
[4] = tested on: Leishmania donovani; experiment: Antileishmanial activity against wild type Leishmania donovani HU3 promastigotes […] assessed as inhibition of parasite growth incubated for 72 hrs by automatic microtiter plate reader analysis; type: functional, organism-based
[5] = tested on: Leishmania donovani; experiment: Antileishmanial activity against miltefosine resistant Leishmania donovani HU3MILR40 promastigotes […] assessed as inhibition of parasite growth incubated for 72 hrs by automatic microtiter plate reader analysis; type: functional, organism-based
Method in brief: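 Promastigote (free parasite) assay: Schneider's Drosophila medium with 4 mM glutamine, 25 μg mL−1 gentamicin, 10% heat-inactivated FBS, pH 6.9, 27 °C. 1.5 × 10^5 promastigotes per well exposed to a concentration series for 72 h at 27 °C.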

[6] = Cytotoxicity against mouse L929 cells assessed as inhibition of cell growth incubated for 72 hrs by MTS assay; type: toxicity, cell-based
Method in brief: (§2)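 Cells in DMEM + 10% heat-inactivated FBS with penicillin/streptomycin at 37 °C, 5% CO2. They were seeded at 1 × 10^4/well and incubated with a concentration series for 72 h at 37 °C. Viability was read by MTS/PMS assay at 490 nm and IC50 derived.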

[7] = tested on: RAW264.7; experiment: Cytotoxicity against mouse RAW264.7 cells assessed as inhibition of cell growth incubated for 72 hrs by MTS assay; type: functional, cell-based; conditions: RAW264.7, 72 h; method in brief: as §2
[8] = target: T1, Voltage-gated inwardly rectifying potassium channel KCNH2 (Homo sapiens, UniProt Q12809); experiment: Inhibition of human ERG stably overexpressed in HEK293 cells incubated for 30 mins by FLIPR assay; type: toxicity, cell-based; conditions: human, hek293, 0.5 h; time 30 min
T1 sequence (Q12809 whole entry): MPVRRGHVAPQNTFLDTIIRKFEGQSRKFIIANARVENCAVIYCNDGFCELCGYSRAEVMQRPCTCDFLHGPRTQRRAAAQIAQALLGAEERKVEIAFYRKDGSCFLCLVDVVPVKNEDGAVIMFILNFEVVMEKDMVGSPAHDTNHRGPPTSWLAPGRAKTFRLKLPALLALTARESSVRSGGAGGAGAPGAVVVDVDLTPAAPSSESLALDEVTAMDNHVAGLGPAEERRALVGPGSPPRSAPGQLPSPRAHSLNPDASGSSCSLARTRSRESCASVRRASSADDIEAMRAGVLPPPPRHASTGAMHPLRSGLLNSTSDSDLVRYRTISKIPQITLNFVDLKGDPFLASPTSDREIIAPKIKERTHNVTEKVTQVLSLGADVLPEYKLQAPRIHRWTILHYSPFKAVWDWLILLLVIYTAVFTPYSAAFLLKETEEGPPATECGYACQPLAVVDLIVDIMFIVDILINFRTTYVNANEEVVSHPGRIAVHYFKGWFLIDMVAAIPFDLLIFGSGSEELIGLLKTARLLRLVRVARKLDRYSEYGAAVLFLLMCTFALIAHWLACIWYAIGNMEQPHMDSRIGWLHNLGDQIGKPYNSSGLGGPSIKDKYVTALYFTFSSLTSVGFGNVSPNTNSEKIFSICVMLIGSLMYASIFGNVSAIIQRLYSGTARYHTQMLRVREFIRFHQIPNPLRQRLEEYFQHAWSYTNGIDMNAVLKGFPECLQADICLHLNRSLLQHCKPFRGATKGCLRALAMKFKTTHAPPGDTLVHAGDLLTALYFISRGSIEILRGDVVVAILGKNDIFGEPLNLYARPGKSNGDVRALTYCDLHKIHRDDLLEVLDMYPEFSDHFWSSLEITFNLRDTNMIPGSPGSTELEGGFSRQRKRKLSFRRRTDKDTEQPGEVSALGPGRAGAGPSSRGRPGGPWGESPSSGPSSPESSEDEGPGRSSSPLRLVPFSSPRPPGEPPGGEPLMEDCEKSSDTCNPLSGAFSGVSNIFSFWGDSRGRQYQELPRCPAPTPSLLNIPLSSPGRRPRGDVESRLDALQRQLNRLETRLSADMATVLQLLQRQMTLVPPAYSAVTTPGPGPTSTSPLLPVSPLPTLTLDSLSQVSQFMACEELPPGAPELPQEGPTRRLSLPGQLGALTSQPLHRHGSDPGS

[9] = Metabolic stability in rat liver microsome assessed as compound remaining at 20 uM measured after 32 mins in presence of NADP and GSH by HPLC analysis; type: ADME; conditions: liver microsomes, read-out: Stability
Method in brief: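 Rat liver microsomes (final 2 mg/mL) in 50 mM phosphate pH 7.4 with 0.3 mM NADP+, 5.3 mM glucose-6-phosphate, G6PDH, 10 mM MgCl2 and 5 mM EDTA. 20 μM compound added at 37 °C. Aliquots at 0, 16 and 32 min were quenched in ice-cold acetonitrile and centrifuged. HPLC peak area at 254/280 nm was expressed relative to 0 min.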

[10] = Metabolic stability in rat liver S9 fraction assessed as compound remaining at 20 uM measured after 32 mins in presence of NADP and GSH by HPLC analysis; type: ADME, subcellular; conditions: read-out: Stability
Method in brief: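 Rat liver S9 (final 4 mg/mL) in 50 mM phosphate pH 7.4 with NADPH-regenerating system (0.3 mM NADP+, 5.3 mM glucose-6-phosphate, G6PDH), 10 mM MgCl2 and 5 mM EDTA. Pre-warmed 10 min at 37 °C, then 20 μM compound and 5.5 μM GSH added. Samples taken at 0, 16 and 32 min were quenched in ice-cold acetonitrile. HPLC (254/280 nm) peak area was expressed relative to 0 min.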

[11] = Hepatotoxicity against mouse TAMH cells assessed as cell viability at 7.8 to 125 uM incubated for 24 to 48 hrs by MTT assay; type: toxicity, cell-based; conditions: dose lower 7.8 µM, time lower 24 hrs, dose upper 125 µM, time upper 48 hrs, read-out: Activity
Method in brief: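 TAMH mouse liver cells in FCS-free DMEM/F12 with 5% PANEXIN NTA, 10 mM nicotinamide and gentamicin. Seeded at 20 000/well and attached 24 h at 37 °C, 5% CO2. DMSO-diluted compounds were applied for 24 or 48 h. MTT was added for 4 h, formazan dissolved in DMSO and A570 read. Viability was background-corrected and expressed relative to DMSO controls; mean ± SD, ≥3 experiments.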

[12] = target: T1, Voltage-gated inwardly rectifying potassium channel KCNH2; experiment: (§3) Inhibition of human ERG stably overexpressed in HEK293 cells assessed as remaining activity at 6 uM incubated for 30 mins by FLIPR assay; type: toxicity, cell-based; conditions: hek293, 0.5 h, 6 µM
Method in brief: (§4)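 HEK-293 cells stably expressing hERG, seeded at 60 000/well and grown 24 h. Compounds were added in DMSO (final 0.5%) and incubated 30 min in the dark. After 20 s baseline, Tl+ stimulus (3 mM) was added and fluorescence (ex 485/em 535 nm) recorded for 2.5 min.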

[13] = target: hERG (KCNH2) (Homo sapiens, UniProt Q12809); experiment: as §3; type: toxicity, cell-based; conditions: HEK293 cells stably overexpressing hERG, read-out: Activity; method in brief: as §4
Sequence of hERG (KCNH2) (Q12809 whole entry): as above

[14] = tested on: Leishmania amazonensis; experiment: Antileishmanial activity against wild type Leishmania amazonensis LV78 amastigotes infected in mouse peritoneal macrophage assessed as inhibition of parasite growth incubated for 72 hrs by giemsa staining based analysis; type: functional, organism-based
Method in brief: (§5)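 Mouse peritoneal macrophages (1 × 10^5/well on coverslips, DMEM + 10% heat-inactivated FBS, penicillin/streptomycin) adhered overnight at 37 °C, 5% CO2. They were infected overnight with late-log promastigotes at a 20:1 parasite:macrophage ratio. Cells were then treated with compound for 72 h at 37 °C and Giemsa-stained. Amastigotes per 100 macrophages were counted to derive IC50; mean ± SD of 3–4 independent experiments.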

[15] = tested on: Leishmania braziliensis; experiment: Antileishmanial activity against wild type Leishmania braziliensis UA847 amastigotes infected in mouse peritoneal macrophage assessed as inhibition of parasite growth incubated for 72 hrs by giemsa staining based analysis; type: functional, organism-based; method in brief: as §5
[16] = tested on: Leishmania donovani; experiment: Antileishmanial activity against wild type Leishmania donovani HU3 amastigotes infected in mouse peritoneal macrophage assessed as inhibition of parasite growth incubated for 72 hrs by giemsa staining based analysis; type: functional, organism-based
Method in brief: (§6)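 Mouse peritoneal macrophages in DMEM + 10% heat-inactivated FBS, penicillin/streptomycin; 1 × 10^5 cells per well on coverslips, adhered overnight at 37 °C, 5% CO2, non-adherent cells washed off. Infected overnight with late-log promastigotes at parasite:macrophage 40:1. Compound exposure 72 h at 37 °C; Giemsa stain, amastigotes per 100 macrophages counted, IC50 derived; means ± SD of 3–4 independent experiments.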

[17] = tested on: Leishmania donovani; experiment: Antileishmanial activity against miltefosine resistant Leishmania donovani HU3MILR40 amastigotes infected in mouse peritoneal macrophage assessed as inhibition of parasite growth incubated for 72 hrs by giemsa staining based analysis; type: functional, organism-based; method in brief: as §6
[18] = Cytotoxicity against mouse peritoneal macrophage assessed as inhibition of cell growth incubated for 72 hrs by giemsa staining based analysis; type: toxicity; conditions: peritoneal macrophages
[19] = Hepatotoxicity against human HepG2 cells assessed as cell viability at 125 uM incubated for 48 hrs by MTT assay; type: toxicity, cell-based; conditions: HepG2 cells, read-out: Activity
Method in brief: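 HEP-G2 cells in RPMI 1640 + 10% heat-inactivated FBS, penicillin/streptomycin. Seeded at 15 000/well and attached 24 h at 37 °C, 5% CO2. Compounds were serially diluted in DMSO, with 24 or 48 h exposure. MTT (2.5 mg/mL solution) was added for 4 h, formazan dissolved in DMSO and A570 read. Viability was background-corrected against DMSO-treated cell controls; mean ± SD, ≥3 experiments.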

Row | Structure (SMILES) | pIC50 [1] | pIC50 [2] | pIC50 [3] | pIC50 [4] | pIC50 [5] | IC50 at 72 h [6] | pIC50 [7] | IC25 [8] | remaining at 32 min, 20 µM [9] | remaining at 32 min, 20 µM [10] | viability at up to 125 µM [11] | inhibition (INH) [12] | activity at 0.5 h, 6 µM [13] | pIC50 [14] | pIC50 [15] | pIC50 [16] | pIC50 [17] | IC50 at 72 h [18] | viability at 48 h, 125 µM [19]
1 | CSc1ccc(NC(=O)c2ncc([N+](=O)[O-])[nH]2)cc1 | < 4.70 | < 4.70 | < 4.70 | < 4.70 | < 4.86 | 84.7 µM | < 4.16 | > 12.5 µM | 18.4% | 68.2% | 56% | Not_active | – | – | – | – | – | – | –
2 | CSc1ccc(CCc2ncc([N+](=O)[O-])n2C)cc1 | 4.57 | 4.76 | 5.04 | 4.90 | 5.15 | > 100 µM | < 4.04 | 9.8 µM | 0% | 47.5% | > 50% | – | 64% | – | – | – | – | – | –
3 | Cn1c([N+](=O)[O-])cnc1CCc1ccc(S(C)(=N)=O)cc1 (configuration not stated) | < 4.70 | < 4.70 | 4.93 | < 4.70 | < 4.70 | > 100 µM | < 4.00 | 49.4 µM | 100% | 100% | > 50% | – | – | – | – | – | – | – | –
4 | CSc1ccc(C(=O)Nc2ccc3c(c2)B(O)OC3(C)C)cc1 | 5.44 | 5.36 | 5.41 | 4.92 | 4.81 | > 100 µM | 4.13 | > 6.2 µM | 8% | 61.3% | > 50% | – | 66% | < 5.00 | < 5.00 | < 5.00 | < 5.00 | > 100 µM | 54%
5 | Cn1c([N+](=O)[O-])cnc1C(=O)Nc1ccc(F)cc1C(F)(F)F | 5.35 | 5.64 | 5.92 | 5.09 | 4.91 | > 100 µM | < 4.00 | > 6.2 µM | 100% | 100% | > 50% | – | – | < 5.00 | < 5.00 | < 5.00 | < 5.00 | > 100 µM | –
6 | CSc1ccc(NC(=O)c2ncc([N+](=O)[O-])n2C)cc1 | < 4.70 | < 4.70 | 5.19 | < 4.70 | < 4.70 | > 100 µM | < 4.00 | > 3.1 µM | 0% | 6.9% | > 50% | – | – | – | – | – | – | – | –
7 | CSc1ccc(OCc2ncc(C#N)n2C)cc1 | < 4.70 | < 4.70 | < 4.70 | < 4.70 | < 4.70 | > 100 µM | < 4.00 | 27.1 µM | 8.2% | 82.6% | > 50% | – | – | – | – | – | – | – | –
8 | C[S+]([O-])c1ccc(C(=O)Nc2ccc3c(c2)B(O)OC3(C)C)cc1 (configuration not stated) | < 4.70 | < 4.70 | < 4.70 | < 4.77 | < 4.70 | > 100 µM | < 4.00 | 25.7 µM | 95.2% | 100% | > 50% | Not_active | – | – | – | – | – | – | 54.2%
9 | CSc1ccc(NCc2ncc([N+](=O)[O-])n2C)cc1 | < 4.70 | < 4.70 | 5.02 | < 4.70 | 4.92 | > 100 µM | < 4.00 | 3.1 µM | 0% | 73.4% | > 50% | – | 48% | – | – | – | – | – | –
10 | CSc1ccc(Cn2ccn3cc([N+](=O)[O-])nc3c2=O)cc1 | < 4.70 | < 4.70 | 5.05 | < 4.78 | < 4.70 | > 57.5 µM | 4.32 | > 2 µM | 93.1% | 100% | > 50% | – | – | – | – | – | – | – | –
11 | Cn1c([N+](=O)[O-])cnc1COc1ccc(S(C)(=N)=O)cc1 (configuration not stated) | 4.84 | 5.02 | 5.57 | 4.91 | 4.91 | > 100 µM | < 4.00 | > 100 µM | 100% | 100% | > 50% | Not_active | – | – | – | – | – | – | –
12 | COc1ccc(Cn2ccn3cc([N+](=O)[O-])nc3c2=O)cc1 | < 4.70 | < 4.70 | 5.16 | < 4.91 | < 4.73 | > 100 µM | < 4.00 | > 2 µM | 100% | 100% | > 50% | – | – | – | – | – | – | – | –
13 | CS(=O)(=O)c1ccc(OCC2Cn3cc([N+](=O)[O-])nc3O2)cc1 (configuration not stated) | < 4.70 | < 4.70 | < 4.70 | < 4.70 | 5.35 | > 100 µM | < 4.00 | 15.2 µM | 100% | 100% | > 50% | – | – | – | – | – | – | – | –
14 | Cn1c([N+](=O)[O-])cnc1C(=O)N1CCS(=O)(=O)CC1 | 4.88 | 4.91 | 5.47 | 5.12 | 4.86 | > 100 µM | < 4.00 | > 6.2 µM | 100% | 100% | > 50% | – | – | – | – | – | – | – | –
